From ChEMBL document CHEMBL3860039, “Structure-Activity Relationship and Signaling of New Chimeric CXCR4 Agonists” (J Med Chem, 2016)

What was measured:
Assay type in all cases: cell-based
[1] = target: T1, C-X-C chemokine receptor type 4 (Homo sapiens, UniProt P61073); test: Agonist activity at CXCR4 in human REH cells assessed as induction of chemotaxis incubated for 3 hrs by transwell migration assay
Summary of the method: (§1)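 REH acute lymphoblastic B-cell leukaemia cells washed in RPMI; 100 000 cells in RPMI + 0.2% BSA seeded on top of 5 μm pore polycarbonate transwell, peptide dilutions in same medium in bottom chamber; 3 h, 37 °C, 5% CO2. Migrated cells in lower chamber counted by automated counter, expressed as % of seeded cells; peak = concentration giving maximal migration. Three experiments in triplicate.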

[2] = target: T1, C-X-C chemokine receptor type 4; test: Displacement of [125I]-CXCL12 from HA-tagged human recombinant CXCR4 expressed in HEK293 cells incubated for 1 hr by gamma-radiation counting analysis
[3] = target: T1, C-X-C chemokine receptor type 4; test: Agonist activity at HA-tagged human CXCR4 receptor expressed in HEK293 cells co-transfected with Galphai1-91-RlucII, Gbeta1, and GFP10-G-gamma1 incubated for 7 mins by Galpha1 protein activation-based BRET assay
Summary of the method: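 HEK293 cells (3 × 10^6 per 100 mm dish) co-transfected via polyethylenimine with HA-hCXCR4 plus Gαi1-91-RlucII, Gβ1, GFP10-Gγ1; replated at 24 h, 100 000 cells/well. At 48 h, washed in HBSS/0.1% BSA, exposed to ligand 10−12 to 10−5 M for 7 min, then coelenterazine-400A 5 μM final; BRET2 515/400 nm ratio. EC50 (Gαi dissociation) and Emax from three experiments in triplicate.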

[4] = target: T1, C-X-C chemokine receptor type 4; test: Agonist activity at CXCR4 in human REH cells assessed as optimal concentration causing maximum induction of chemotaxis incubated for 3 hrs by transwell migration assay; summary of the method: as §1

T1 sequence (P61073 whole entry): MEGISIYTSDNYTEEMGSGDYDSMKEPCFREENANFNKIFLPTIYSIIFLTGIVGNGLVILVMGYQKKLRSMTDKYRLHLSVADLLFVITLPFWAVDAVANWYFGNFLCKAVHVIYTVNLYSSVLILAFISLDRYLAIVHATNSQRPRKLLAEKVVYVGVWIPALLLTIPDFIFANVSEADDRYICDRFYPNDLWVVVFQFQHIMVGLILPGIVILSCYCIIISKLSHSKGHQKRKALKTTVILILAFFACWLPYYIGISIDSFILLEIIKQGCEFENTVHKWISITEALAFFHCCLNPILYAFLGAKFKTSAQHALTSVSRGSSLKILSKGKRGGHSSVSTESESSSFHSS

| %max [1] [%] | IC50 [2] [nM] | EC50 [3] [nM] | Emax [3] [%] | Activity [4] [nM] | Compound |
| --- | --- | --- | --- | --- | --- |
| 70 | 31 | 50 | 70 | 10 | CC(C)C[C@H](NC(=O)[C@H](CO)NC(=O)[C@H](C/C=C/c1ccccc1)NC(=O)[C@@H]1CCCN1C(=O)[C@@H](N)CCCCN)C(=O)N[C@@H](CO)C(=O)N[C@@H](Cc1ccc(O)cc1)C(=O)N[C@@H](CCCNC(=N)N)C(=O)N[C@@H](CO)C(=O)N[C@@H](C)C(=O)NCCCC[C@H](NC(=O)[C@@H]1CSSC[C@H](NC(=O)[C@H](Cc2ccc3ccccc3c2)NC(=O)[C@H](CCCNC(=N)N)NC(=O)[C@@H](N)CCCNC(=N)N)C(=O)N[C@@H](Cc2ccc(O)cc2)C(=O)N[C@@H](CCCNC(=N)N)C(=O)N[C@@H](CCCCN)C(=O)N[C@H](CCCCN)C(=O)N2CCC[C@H]2C(=O)N[C@@H](Cc2ccc(O)cc2)C(=O)N[C@@H](CCCNC(=N)N)C(=O)N[C@@H](CCCNC(=N)N)C(=O)N1)C(=O)O |
| 45 | 84 | 58 | 55 | 10 | CC(C)C[C@H](NC(=O)[C@H](CO)NC(=O)[C@@H](NC(=O)[C@@H]1CCCN1C(=O)[C@@H](N)CCCCN)C(C)C)C(=O)N[C@@H](CO)C(=O)N[C@@H](Cc1ccc(O)cc1)C(=O)N[C@@H](CCCNC(=N)N)C(=O)N[C@@H](CO)C(=O)N[C@@H](C)C(=O)NCCCC[C@H](NC(=O)[C@@H]1CSSC[C@H](NC(=O)[C@H](Cc2ccc3ccccc3c2)NC(=O)[C@H](CCCNC(=N)N)NC(=O)[C@@H](N)CCCNC(=N)N)C(=O)N[C@@H](Cc2ccc(O)cc2)C(=O)N[C@@H](CCCNC(=N)N)C(=O)N[C@@H](CCCCN)C(=O)N[C@H](CCCCN)C(=O)N2CCC[C@H]2C(=O)N[C@@H](Cc2ccc(O)cc2)C(=O)N[C@@H](CCCNC(=N)N)C(=O)N[C@@H](CCCNC(=N)N)C(=O)N1)C(=O)O |
| 11.4 | 368 | 144 | 19 | 10000 | CC(C)C[C@H](NC(=O)[C@H](CO)NC(=O)[C@@H](NC(=O)[C@@H]1CCCN1C(=O)[C@@H](N)CCCCN)C(C)C)C(=O)N[C@@H](C)C(=O)N[C@@H](Cc1ccc(O)cc1)C(=O)N[C@@H](CCCNC(=N)N)C(=O)N[C@@H](CO)C(=O)N[C@@H](C)C(=O)NCCCC[C@H](NC(=O)[C@@H]1CSSC[C@H](NC(=O)[C@H](Cc2ccc3ccccc3c2)NC(=O)[C@H](CCCNC(=N)N)NC(=O)[C@@H](N)CCCNC(=N)N)C(=O)N[C@@H](Cc2ccc(O)cc2)C(=O)N[C@@H](CCCNC(=N)N)C(=O)N[C@@H](CCCCN)C(=O)N[C@H](CCCCN)C(=O)N2CCC[C@H]2C(=O)N[C@@H](Cc2ccc(O)cc2)C(=O)N[C@@H](CCCNC(=N)N)C(=O)N[C@@H](CCCNC(=N)N)C(=O)N1)C(=O)O |
| 27 | 94 | 83 | 33 | 10 | CC(C)C[C@H](NC(=O)[C@H](CO)NC(=O)[C@@H](NC(=O)[C@@H]1CCCN1C(=O)[C@@H](N)CCCCN)C(C)C)C(=O)N[C@@H](CO)C(=O)N[C@@H](Cc1ccc(N)cc1)C(=O)N[C@@H](CCCNC(=N)N)C(=O)N[C@@H](CO)C(=O)N[C@@H](C)C(=O)NCCCC[C@H](NC(=O)[C@@H]1CSSC[C@H](NC(=O)[C@H](Cc2ccc3ccccc3c2)NC(=O)[C@H](CCCNC(=N)N)NC(=O)[C@@H](N)CCCNC(=N)N)C(=O)N[C@@H](Cc2ccc(O)cc2)C(=O)N[C@@H](CCCNC(=N)N)C(=O)N[C@@H](CCCCN)C(=O)N[C@H](CCCCN)C(=O)N2CCC[C@H]2C(=O)N[C@@H](Cc2ccc(O)cc2)C(=O)N[C@@H](CCCNC(=N)N)C(=O)N[C@@H](CCCNC(=N)N)C(=O)N1)C(=O)O |
